Results: ChEMBL document CHEMBL3351505, “Ultrasound-assisted synthesis of novel 1,2,3-triazoles coupled diaryl sulfone moieties by the CuAAC reaction, and biological evaluation of them as antioxidant and antimicrobial agents” (Eur J Med Chem, 2014)
In brackets after ≈: the same amount, converted by molar mass. Activity calls are given as the source filed them. No cut-off for these calls is given here.

Tests used:
Staphylococcus aureus [1] = experiment: Antibacterial activity against Staphylococcus aureus ATCC 29213 using 100 uL of test compound after 24 hrs by agar well diffusion method; type: functional
Outline: (§1)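 Agar well diffusion. Nutrient agar was spread with bacterial suspension at 1×10⁸ CFU/mL, and 10 mm wells were cut. Wells were loaded with compound solution made at 200 mg per 1 mL DMSO. Plates were incubated 24 h at 37 °C and inhibition zones were measured. DMSO served as the negative control.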

Bacillus subtilis [2] = experiment: Antibacterial activity against Bacillus subtilis ATCC 6633 using 100 uL of test compound after 24 hrs by agar well diffusion method; type: functional; outline: as §1
Priestia megaterium [3] = experiment: Antibacterial activity against Bacillus megaterium ATCC 9885 using 100 uL of test compound after 24 hrs by agar well diffusion method; type: functional; outline: as §1
Micrococcus luteus [4] = experiment: Antibacterial activity against Sarcina lutea using 100 uL of test compound after 24 hrs by agar well diffusion method; type: functional; outline: as §1
Klebsiella pneumoniae [5] = experiment: Antibacterial activity against Klebsiella pneumoniae ATCC 13883 using 100 uL of test compound after 24 hrs by agar well diffusion method; type: functional; outline: as §1
Pseudomonas aeruginosa [6] = experiment: Antibacterial activity against Pseudomonas aeruginosa ATCC 27953 using 100 uL of test compound after 24 hrs by agar well diffusion method; type: functional; outline: as §1
Escherichia coli [7] = experiment: Antibacterial activity against Escherichia coli ATCC 25922 using 100 uL of test compound after 24 hrs by agar well diffusion method; type: functional; outline: as §1
Candida albicans [8] = experiment: Antifungal activity against Candida albicans NRRL Y-477 using 100 uL of test compound after 48 hrs by agar well diffusion method; type: functional
Outline: (§2)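 Agar well diffusion. Sabouraud dextrose agar was spread with yeast or fungal suspension at 1×10⁶ CFU/mL, and 10 mm wells were cut. Wells were loaded with compound solution made at 200 mg per 1 mL DMSO. Plates were incubated 48 h at 28 °C and inhibition zones were measured. DMSO served as the negative control.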

Saccharomyces cerevisiae [9] = experiment: Antifungal activity against Saccharomyces cerevisiae using 100 uL of test compound after 48 hrs by agar well diffusion method; type: functional; outline: as §2
Aspergillus niger [10] = experiment: Antifungal activity against Aspergillus niger using 100 uL of test compound after 48 hrs by agar well diffusion method; type: functional; outline: as §2
Staphylococcus aureus [11] = experiment: Antibacterial activity against Staphylococcus aureus ATCC 29213 after 24 hrs by two fold serial dilution method; type: functional
Bacillus subtilis [12] = experiment: Antibacterial activity against Bacillus subtilis ATCC 6633 after 24 hrs by two fold serial dilution method; type: functional
Priestia megaterium [13] = experiment: Antibacterial activity against Bacillus megaterium ATCC 9885 after 24 hrs by two fold serial dilution method; type: functional
Micrococcus luteus [14] = experiment: Antibacterial activity against Sarcina lutea after 24 hrs by two fold serial dilution method; type: functional
Klebsiella pneumoniae [15] = experiment: Antibacterial activity against Klebsiella pneumoniae ATCC 13883 after 24 hrs by two fold serial dilution method; type: functional
Pseudomonas aeruginosa [16] = experiment: Antibacterial activity against Pseudomonas aeruginosa ATCC 27953 after 24 hrs by two fold serial dilution method; type: functional
Escherichia coli [17] = experiment: Antibacterial activity against Escherichia coli ATCC 25922 after 24 hrs by two fold serial dilution method; type: functional
Candida albicans [18] = experiment: Antifungal activity against Candida albicans NRRL Y-477 after 48 hrs by two fold serial dilution method; type: functional
Outline: (§3)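 Two-fold serial broth dilution in a suitable broth, run only on compounds giving inhibition zones of at least 16 mm. Final concentrations were […]. Each 5 mL received 0.1 mL inoculum and was incubated 48 h at 28 °C. MIC was the lowest concentration without growth.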

Saccharomyces cerevisiae [19] = experiment: Antifungal activity against Saccharomyces cerevisiae after 48 hrs by two fold serial dilution method; type: functional; outline: as §3
Aspergillus niger [20] = experiment: Antifungal activity against Aspergillus niger after 48 hrs by two fold serial dilution method; type: functional; outline: as §3
[21] = Antioxidant activity assessed as DPPH free radical scavenging activity by spectrophotometric assay; type: physicochemical
Outline: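 Sample solutions at several concentrations were added to 0.004% DPPH in methanol and incubated 60 min in the dark. Absorbance was read at 517 nm against a blank. Inhibition % = (A_blank − A_sample)/A_blank × 100, where the control contained all reagents except the test compound.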

SMILES	diameter of the inhibition zone (DIZ) (Staphylococcus aureus [1])	diameter of the inhibition zone (DIZ) (Bacillus subtilis [2])	diameter of the inhibition zone (DIZ) (Priestia megaterium [3])	diameter of the inhibition zone (DIZ) (Micrococcus luteus [4])	diameter of the inhibition zone (DIZ) (Klebsiella pneumoniae [5])	diameter of the inhibition zone (DIZ) (Pseudomonas aeruginosa [6])	diameter of the inhibition zone (DIZ) (Escherichia coli [7])	diameter of the inhibition zone (DIZ) (Candida albicans [8])	diameter of the inhibition zone (DIZ) (Saccharomyces cerevisiae [9])	diameter of the inhibition zone (DIZ) (Aspergillus niger [10])	MIC (Bacillus subtilis [12]; ATCC 6633, 24 h)	MIC (Priestia megaterium [13]; ATCC 9885, 24 h)	MIC (Micrococcus luteus [14])	MIC (Klebsiella pneumoniae [15])	MIC (Pseudomonas aeruginosa [16])	MIC (Saccharomyces cerevisiae [19])	MIC (Aspergillus niger [20])	IC50 [21]	MIC (Escherichia coli [17]; ATCC 25922, 24 h)	MIC (Staphylococcus aureus [11]; ATCC 29213, 24 h)	also measured
O=C(Cn1cc(CC(O)c2ccc(S(=O)(=O)c3ccccc3)cc2)nn1)c1ccc(F)cc1 (configuration not stated)	14 mm	19 mm	17 mm	20 mm	15 mm	19 mm	14 mm	13 mm	inactive	32 mm	200 µg/mL (≈ 430 µM)	200 µg/mL (≈ 430 µM)	200 µg/mL (≈ 430 µM)	inactive	200 µg/mL (≈ 430 µM)	inactive	50 µg/mL (≈ 107 µM)	275 µg/mL (≈ 591 µM)			MIC (Staphylococcus aureus [11]): inactive; MIC (Escherichia coli [17]): inactive; MIC (Candida albicans [18]): inactive
CC(Cc1cn(Cc2ccccc2)nn1)(OCc1cn(Cc2ccccc2)nn1)c1ccc(S(=O)(=O)c2ccccc2)cc1 (configuration not stated)	14 mm	14 mm	17 mm	17 mm	15 mm	19 mm	18 mm	16 mm	14 mm	34 mm		200 µg/mL (≈ 331 µM)	200 µg/mL (≈ 331 µM)	inactive	200 µg/mL (≈ 331 µM)	inactive	25 µg/mL (≈ 41.3 µM)	600 µg/mL (≈ 992 µM)	200 µg/mL (≈ 331 µM)		MIC (Staphylococcus aureus [11]): inactive; MIC (Bacillus subtilis [12]): inactive; MIC (Candida albicans [18]; NRRL Y-477, 48 h): 200 µg/mL (≈ 331 µM)
O=C(Cn1cc(COC(Cc2cn(CC(=O)c3ccc(S(=O)(=O)c4ccccc4)cc3)nn2)c2ccc(S(=O)(=O)c3ccccc3)cc2)nn1)c1ccc(S(=O)(=O)c2ccccc2)cc1 (configuration not stated)	17 mm	14 mm	inactive	19 mm	13 mm	14 mm	inactive	14 mm	inactive	20 mm			200 µg/mL (≈ 216 µM)	inactive	inactive	inactive	100 µg/mL (≈ 108 µM)	600 µg/mL (≈ 647 µM)		200 µg/mL (≈ 216 µM)	MIC (Bacillus subtilis [12]): inactive; MIC (Priestia megaterium [13]): inactive; MIC (Escherichia coli [17]): inactive; MIC (Candida albicans [18]): inactive
O=C(Cn1cc(COC(Cc2cn(CC(=O)c3ccccc3)nn2)c2ccc(S(=O)(=O)c3ccccc3)cc2)nn1)c1ccccc1 (configuration not stated)	24 mm	17 mm	20 mm	24 mm	15 mm	23 mm	20 mm	23 mm	22 mm	20 mm	200 µg/mL (≈ 309 µM)	200 µg/mL (≈ 309 µM)	100 µg/mL (≈ 155 µM)		100 µg/mL (≈ 155 µM)	200 µg/mL (≈ 309 µM)	200 µg/mL (≈ 309 µM)	175 µg/mL (≈ 271 µM)	200 µg/mL (≈ 309 µM)	100 µg/mL (≈ 155 µM)	MIC (Klebsiella pneumoniae [15]; ATCC 13883, 24 h): 100 µg/mL (≈ 155 µM); MIC (Candida albicans [18]; NRRL Y-477, 48 h): 200 µg/mL (≈ 309 µM)
O=C(Cn1cc(COC(Cc2cn(CC(=O)c3ccc(F)cc3)nn2)c2ccc(S(=O)(=O)c3ccccc3)cc2)nn1)c1ccc(F)cc1 (configuration not stated)	26 mm	19 mm	17 mm	20 mm	16 mm	15 mm	14 mm	22 mm	19 mm	32 mm	200 µg/mL (≈ 293 µM)	200 µg/mL (≈ 293 µM)	200 µg/mL (≈ 293 µM)		inactive	200 µg/mL (≈ 293 µM)	50 µg/mL (≈ 73.2 µM)	275 µg/mL (≈ 403 µM)		100 µg/mL (≈ 146 µM)	MIC (Klebsiella pneumoniae [15]; ATCC 13883, 24 h): 200 µg/mL (≈ 293 µM); MIC (Escherichia coli [17]): inactive; MIC (Candida albicans [18]; NRRL Y-477, 48 h): 200 µg/mL (≈ 293 µM)
CC(O)(Cc1cn(CC(=O)c2ccc(F)cc2)nn1)c1ccc(S(=O)(=O)c2ccccc2)cc1 (configuration not stated)	17 mm	19 mm	17 mm	21 mm	19 mm	22 mm	19 mm	15 mm	inactive	32 mm	200 µg/mL (≈ 417 µM)	200 µg/mL (≈ 417 µM)	200 µg/mL (≈ 417 µM)		200 µg/mL (≈ 417 µM)	inactive	50 µg/mL (≈ 104 µM)	425 µg/mL (≈ 886 µM)	200 µg/mL (≈ 417 µM)	200 µg/mL (≈ 417 µM)	MIC (Klebsiella pneumoniae [15]; ATCC 13883, 24 h): 200 µg/mL (≈ 417 µM); MIC (Candida albicans [18]): inactive
O=C(Cn1cc(COC(Cc2cn(CC(=O)c3ccc(Br)cc3)nn2)c2ccc(S(=O)(=O)c3ccccc3)cc2)nn1)c1ccc(Br)cc1 (configuration not stated)	17 mm	17 mm	20 mm	22 mm	inactive	inactive	17 mm	21 mm	20 mm	20 mm	200 µg/mL (≈ 249 µM)	200 µg/mL (≈ 249 µM)	200 µg/mL (≈ 249 µM)	inactive	inactive	200 µg/mL (≈ 249 µM)	200 µg/mL (≈ 249 µM)	150 µg/mL (≈ 186 µM)	200 µg/mL (≈ 249 µM)	200 µg/mL (≈ 249 µM)	MIC (Candida albicans [18]; NRRL Y-477, 48 h): 200 µg/mL (≈ 249 µM)
